In the M2OR odorant receptor database:

What follows are molecules tested against T1, UniProt E9PVX1. Details: stereoisomer not certain.
T1 sequence (whole entry): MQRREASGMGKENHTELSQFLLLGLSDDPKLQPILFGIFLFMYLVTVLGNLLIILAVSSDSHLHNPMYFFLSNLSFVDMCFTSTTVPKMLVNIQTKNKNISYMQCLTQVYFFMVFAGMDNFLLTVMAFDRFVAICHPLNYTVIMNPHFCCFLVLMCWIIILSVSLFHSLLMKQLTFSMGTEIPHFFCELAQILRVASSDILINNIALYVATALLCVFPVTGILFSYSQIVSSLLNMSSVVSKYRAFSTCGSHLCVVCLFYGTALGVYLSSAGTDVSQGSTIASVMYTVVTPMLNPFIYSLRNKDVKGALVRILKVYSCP
How it was run: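 Whether a receptor–molecule pair is responsive (active) rests on the original authors' judgment that its measured signal was statistically different from baseline. Pairs without that judgment are non-responsive (inactive). Sources used varied assay methods, commonly transient luciferase assays in mammalian cell lines.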
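Note: active if original authors judged signal statistically different from baseline.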

Odorant receptor agonist call, inactive:
O=C([O-])CCCCCCC(=O)[O-].[H+].[H+]
CCCCCOC(=O)CC
OCC=Cc1ccccc1
C=CC(=C)CCC=C(C)CCC=C(C)C
CCCCCCCCOC=O
CCOC(=O)C(C)CC (configuration not stated)
Cc1ccc(C(C)C)cc1
CC=C(C)C=O
CCCCCC=CCCC=O
CC(=O)OCc1ccc2c(c1)OCO2
Cc1ccc(C(C)C)c(O)c1
CCC=CCCCCC=O
CC(CC=O)CCCC(C)(C)O (configuration not stated)
CC1(C)CC(=O)CC(=O)C1
CC(C)=C1CCC(C)CC1=O (configuration not stated)
CCCCCCC(=O)OCCCC
CCC=CCCC=CC=O
C=CC(C)=CCC=C(C)CCC=C(C)C
OCCCCCCCCCO
CCOC(=O)CC(C)C
C1CCOC1
C=CC(=O)CCCCC
CCc1ccccc1O
CSSCc1ccco1
Cc1ccc(OC(=O)C(C)C)cc1
COc1nccnc1C
CCCCCCCCCCCO
COc1ccccc1
CC1CCC(C(C)C)C(=O)C1 (configuration not stated)
Cc1occc1SSc1ccoc1C
Cc1c(C)c(C)c(C=O)c(C)c1C
C=C(C)C1CC=C(C)CC1 (configuration not stated)
CCCCCC(=Cc1ccccc1)C(OC)OC
O=C(O)CCCCCBr
CC(C)=CCCC(C)=CCOC(=O)C(C)C
C=C(C)C1CCC2(C)OC2C1 (configuration not stated)
c1ccc2ncccc2c1
